A selection: hits, their analogues and other compounds. The true share with any hit is near 2.7%.
ASAP1 GAP inh – ASAP1 ArfGAP inhibition. inhibition, % at 16.5 µM. ASAP1-stimulated ARF1 GTP hydrolysis, GDP FP detection. 0.19% of 360,000 active; in the data active = inhibition above about 25%
pPAFAH inh – pPAFAH (human) enzyme inhibition. 1.5% of 330,000 active. Q13093. inhibition, % at 3.39 µM. AID 463082. recombinant pPAFAH, FP-rhodamine probe fluorescence polarization;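 active = inhibition above the mean inhibition across the screen plus 3 SD, cut at about 25% in these data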;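 also: inhibitors block binding of the rhodamine activity-based probe so polarization drops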
Target sequence (Q13093 whole entry, looked up): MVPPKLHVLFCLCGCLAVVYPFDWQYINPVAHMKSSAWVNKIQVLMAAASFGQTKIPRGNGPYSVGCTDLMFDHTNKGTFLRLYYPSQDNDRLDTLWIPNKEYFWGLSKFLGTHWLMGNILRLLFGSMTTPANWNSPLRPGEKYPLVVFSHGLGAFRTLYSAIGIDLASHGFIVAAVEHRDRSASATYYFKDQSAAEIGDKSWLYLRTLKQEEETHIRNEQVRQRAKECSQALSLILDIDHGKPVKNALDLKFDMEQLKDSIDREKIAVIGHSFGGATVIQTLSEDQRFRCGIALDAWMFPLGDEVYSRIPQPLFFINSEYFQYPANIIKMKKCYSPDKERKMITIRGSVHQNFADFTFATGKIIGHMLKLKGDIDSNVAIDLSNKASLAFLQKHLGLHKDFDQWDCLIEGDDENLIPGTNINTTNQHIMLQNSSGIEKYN
PAFAH1B3 FP inh – PAFAH1B3 (human) inhibition; Q15102; recombinant PAFAH1B3, FP-rhodamine probe, fluorescence polarization; inhibition, % at 3.39 µM; 0.28% of 340,000 active; AID 492972;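 active = inhibition above the screen-wide average of all tested compounds plus 3 SD, cut at about 25% in these data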
PAFAH1B2 FP inh – PAFAH1B2 (human) inhibition; P68402; recombinant PAFAH1B2, FP-rhodamine activity probe, fluorescence polarization; 1.2% of 340,000 active; inhibition, % at 3.39 µM; AID 492953;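 active = inhibition above the mean of all tested compounds plus 3 SD, cut at about 24% in these data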
ARFGAP1 inhibitor – inhibitors of rat ARFGAP1 | Arfgap1-stimulated ARF1 GTP hydrolysis, GDP FP detection | AID 651572 | inhibition, % at 16.5 µM | 0.26% of 360,000 active;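 active = inhibition above a per-plate limit, mean inhibition of low control wells plus 3 SD, cut at about 25% in these data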
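System: truncated rat Arfgap1 GAP domain / Benchmarks: high control wells lacking Arfgap1, low control full reaction with DMSO / Times: compound-enzyme preincubation 20 min, reaction 120 min, detection 60 min, 25 °C / Repeats: one replicate per compound / Also added: human ARF1(Δ1-17)-GTP substrate / Measured by: Tracer-displacement fluorescence polarization with EDTA stop, 620/688 nm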
PAFAH2 inh – inhibitors of human PAFAH2; inhibition, % at 3.39 µM; recombinant PAFAH2, FP-rhodamine activity probe, fluorescence polarization; AID 492956; 0.99% of 340,000 active; Q99487;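 active = inhibition above the mean over all tested compounds plus 3 SD, cut at about 30% in these data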;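 also: inhibitors block probe labeling of enzyme so polarization drops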
ARFGAP1 inh conf – confirmation of rat ARFGAP1 inhibitors; shares compounds with ARFGAP1 inhibitor; inhibition, % at 16.5 µM; 30% of 890 active; ARFGAP1-stimulated ARF1 GTP hydrolysis, GDP tracer FP;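 active = average inhibition over triplicates above the hit cutoff set in the earlier primary screen, cut at about 25% in these data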
Large screens that a line does not name were inactive (follow-up assays come after a bar, where shown).

CC1Cc2ccccc2N1C(=O)CN1CCC(n2nnc3cc(C(F)(F)F)ccc32)CC1 (stereo not drawn)	ARFGAP1 inhibitor 27.9 | ARFGAP1 inh conf inactive
COc1ccc(S(=O)(=O)N2CCN(Cc3cc(OC)c(OC)cc3OC)CC2)cc1	ARFGAP1 inhibitor 27 | ARFGAP1 inh conf inactive
O=C(Cc1cccs1)N=Nc1c(O)[nH]c2ccccc12	none
COc1ccc(-c2cc(C(=O)Nc3cccc(S(=O)(=O)NCc4ccco4)c3)c3ccccc3n2)cc1OC	ARFGAP1 inhibitor 26.4 | ARFGAP1 inh conf inactive
COc1cc(/C=N/NC(=O)c2ccc(Cl)c(S(N)(=O)=O)c2)ccc1OCC(N)=O	ARFGAP1 inhibitor 44 | ARFGAP1 inh conf inactive
O=C(CSc1cccc2cccnc12)N/N=C/c1cccc(O)c1	none
COc1ccc(S(=O)(=O)N2CCCCCC2)cc1N(C)S(=O)(=O)c1ccccc1	ARFGAP1 inhibitor 25.7 | ARFGAP1 inh conf inactive
O=C(N=Nc1c(O)[nH]c2ccccc12)c1cc(-c2cccs2)[nH]n1	ARFGAP1 inhibitor 29.8 | ARFGAP1 inh conf 31.7
C#CCOCCOCCOCCNc1nc(N2CCN(C(=O)[C@H](CC(N)=O)n3cc(C(N)[C@H](C)CC)nn3)CC2)nc(N2CCN(C(=O)[C@H](CC(N)=O)n3cc(C(N)[C@@H](C)CC)nn3)CC2)n1 (stereo partly drawn)	none
Cc1cc(=O)oc2c3c(cc(OCC(=O)N[C@@H](C)C(=O)O)c12)OC(C)(C)CC3	none (no result: pPAFAH inh)
COc1ccccc1OCC(=O)Nc1ccc(N2CCCCC2)cc1	none
COc1ccc(N(C(=O)c2ccco2)C(C(=O)NC2CCCC2)c2cccnc2)c(OC)c1 (stereo not drawn)	ARFGAP1 inhibitor 25.9 | ARFGAP1 inh conf inactive
Oc1[nH]c2ccccc2c1N=Nc1ccccc1	none
COc1ccc(NC(C)=O)c([N+](=O)[O-])c1[N+](=O)[O-]	none (no result: pPAFAH inh)
Clc1ccc2c(N/N=C/c3ccccc3Br)ccnc2c1	ARFGAP1 inhibitor 27 | ARFGAP1 inh conf 26
C[C@H](CO)N1C[C@H](C)[C@@H](CN(C)C(=O)Nc2ccc3c(c2)OCO3)OCc2cn(nn2)CCCC1=O	none (no result: pPAFAH inh, PAFAH1B3 FP inh, PAFAH1B2 FP inh, PAFAH2 inh)
NS(=O)(=O)c1ccc(NC(=O)COC(=O)/C=C/c2ccc([N+](=O)[O-])cc2)cc1	none
CC(C)(C)c1nc2scc(-c3ccc(Br)cc3)c2c(=O)o1	none
Cc1ccc(OCc2nnc(SCC(=O)Nc3sc(C)c(C)c3C#N)n2C)cc1	none
COc1ccc(C(=O)Nc2ccc(N3CCCC3)cc2)cc1	ARFGAP1 inhibitor 25 | ARFGAP1 inh conf 87
COC(=O)[C@]12C[C@H](CC(=O)NCc3ccc(C)o3)C(=O)N(Cc3ccccc3)C1=C[C@H](C(C)C)O[C@@H]2C1CC1	none (no result: pPAFAH inh, PAFAH1B3 FP inh, PAFAH1B2 FP inh, PAFAH2 inh)
CCOC(=O)C1Nc2ccc(OC(F)(F)F)cc2C2C=CCC12 (stereo not drawn)	none
Cc1cccc(N(C)S(=O)(=O)c2c[nH]c3ccc([N+](=O)[O-])cc23)c1	ARFGAP1 inhibitor 26.1 | ARFGAP1 inh conf inactive
C[C@H](CO)N1C[C@H](C)[C@@H](CN(C)C(=O)Nc2ccc(C(F)(F)F)cc2)Oc2ccc(NC(=O)Nc3ccccc3)cc2C1=O	ARFGAP1 inhibitor 30.1 | ARFGAP1 inh conf inactive
C[C@@H]1CCCCO[C@H](CN(C)C)[C@H](C)CN([C@@H](C)CO)C(=O)c2cc(NC(=O)Nc3ccc(C(F)(F)F)cc3)ccc2O1	none (no result: pPAFAH inh, PAFAH1B3 FP inh, PAFAH1B2 FP inh, PAFAH2 inh)
CCOC(=O)Cc1nc(-c2cccc(C(F)(F)F)c2)no1	ARFGAP1 inhibitor 26.8 | ARFGAP1 inh conf inactive
F[B-](F)(F)c1cncnc1	none (no result: pPAFAH inh, PAFAH1B3 FP inh, PAFAH1B2 FP inh, PAFAH2 inh)

High-throughput results as filed in PubChem.
